# According to ChEMBL document CHEMBL4613248, “Twelfth-Position Deuteration of Nevirapine Reduces 12-Hydroxy-Nevirapine Formation and Nevirapine-Induced Hepatocyte Death” (J Med Chem, 2020):
# Assays:
# [1] = test system: Hepatocyte; test: Induction of change in RBM39 protein expression in human primary hepatocytes at 10 uM incubated for 48 hrs by relative-quantitation label-free proteomics analysis relative to NVP; assay type: cell-based
# Method in brief: (§1)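 Cryoplateable pooled human hepatocytes (10 mixed-sex donors per pool; three pools), adhered overnight, then given fresh medium containing compound (10 μM), NVP (10 μM) or vehicle (0.1% DMSO) for 48 h. Lysate reduced (DTT) and alkylated (iodoacetamide), acetone-precipitated and digested with trypsin. Label-free Top10 nanoLC-MS with precursor ion area quantitation; unpaired t test P values, Cohen's d effect size.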
# [2] = target: T1, Cytochrome P450 1A1 (Homo sapiens, UniProt P04798); test: Drug metabolism assessed as human CYP1A1-mediated formation of 12-OHNVP at 10 uM pre-incubated for 30 mins followed by addition of NADPH regenerating reagents by uHPLC-MS analysis; assay type: ADME; details: recombinant enzyme
# T1 sequence (P04798 whole entry): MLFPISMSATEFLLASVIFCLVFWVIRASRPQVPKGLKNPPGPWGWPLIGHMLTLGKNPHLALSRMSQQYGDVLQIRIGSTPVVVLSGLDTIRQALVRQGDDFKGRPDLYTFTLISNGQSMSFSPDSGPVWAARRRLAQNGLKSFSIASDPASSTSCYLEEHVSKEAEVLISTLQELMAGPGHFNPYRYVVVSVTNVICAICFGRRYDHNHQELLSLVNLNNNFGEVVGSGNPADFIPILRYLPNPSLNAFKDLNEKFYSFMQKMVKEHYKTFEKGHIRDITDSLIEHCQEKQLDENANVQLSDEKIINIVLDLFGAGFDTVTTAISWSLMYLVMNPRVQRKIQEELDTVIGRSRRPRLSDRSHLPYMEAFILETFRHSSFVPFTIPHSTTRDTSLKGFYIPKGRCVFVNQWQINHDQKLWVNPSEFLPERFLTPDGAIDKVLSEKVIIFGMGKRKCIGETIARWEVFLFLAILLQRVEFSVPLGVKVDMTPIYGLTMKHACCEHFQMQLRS
# Method in brief: (§2)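 Insect-cell microsomes with single cDNA-expressed human P450 (100 nM) in 0.1 M potassium phosphate; 10 μM substrate prewarmed 5 min at 37 °C with NADPH-regenerating system, reaction started by adding microsomes; 30 min at 37 °C, 0.1% DMSO. Stopped, dried, reconstituted in methanol; triple-quadrupole SRM (12-OH 283.1→223.0, 2-OH 283.1→160.9, 3-OH 283.1→241.9), peak height; three replicates, mean ± SD.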
# [3] = test system: Hepatocyte; test: Induction of change in CYC1 protein expression in human primary hepatocytes at 10 uM incubated for 48 hrs by relative-quantitation label-free proteomics analysis relative to NVP; assay type: cell-based; method in brief: as §1
# [4] = test system: Hepatocyte; test: Induction of change in Rps27a protein expression in C57BL/6J mouse primary hepatocytes at 400 uM incubated for 8 hrs by relative-quantitation label-free proteomics analysis relative to NVP; assay type: cell-based
# Method in brief: as §1, with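 “Fresh primary” for “Cryoplateable pooled human”, “from male C57BL/6J mice aged 8–13 weeks,” for “(10 mixed-sex donors per pool; three pools),”, “(400” for “(10”, “(0.2%” for “(0.1%”, “8” for “48”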
# [5] = test system: Hepatocyte; test: Induction of change in Slc9a3r1 protein expression in C57BL/6J mouse primary hepatocytes at 400 uM incubated for 8 hrs by relative-quantitation label-free proteomics analysis relative to NVP; assay type: cell-based
# Method in brief: as §1, with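 “Fresh primary” for “Cryoplateable pooled human”, “from male C57BL/6J mice aged 8–13 weeks,” for “(10 mixed-sex donors per pool; three pools),”, “(400” for “(10”, “(0.2%” for “(0.1%”, “8” for “48”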
# [6] = test system: Cytochrome P450; test: Drug metabolism in human primary hepatocytes assessed as Cytochrome P450-mediated formation of 3-OHNVP at 10 uM incubated for 24 to 48 hrs by uHPLC-MS analysis; assay type: ADME, cell-based
# Method in brief: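 Cryoplateable pooled human hepatocytes (10 mixed-sex donors per pool, three lots), adhered overnight, then 10 μM substrate or vehicle (0.1% DMSO) for 24 or 48 h in InVitroGRO CP medium. Medium extracted with 50% acetonitrile, dried, reconstituted in methanol; uHPLC-Orbitrap MS/MS for monooxygenated metabolites, high-resolution MS for O-glucuronide.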
# [7] = target: T2, Cytochrome P450 2A6 (Homo sapiens, UniProt P11509); test: Drug metabolism assessed as human CYP2A6-mediated formation of 12-OHNVP at 10 uM pre-incubated for 30 mins followed by addition of NADPH regenerating reagents by uHPLC-MS analysis; assay type: ADME; details: recombinant enzyme; method in brief: as §2
# T2 sequence (P11509 whole entry): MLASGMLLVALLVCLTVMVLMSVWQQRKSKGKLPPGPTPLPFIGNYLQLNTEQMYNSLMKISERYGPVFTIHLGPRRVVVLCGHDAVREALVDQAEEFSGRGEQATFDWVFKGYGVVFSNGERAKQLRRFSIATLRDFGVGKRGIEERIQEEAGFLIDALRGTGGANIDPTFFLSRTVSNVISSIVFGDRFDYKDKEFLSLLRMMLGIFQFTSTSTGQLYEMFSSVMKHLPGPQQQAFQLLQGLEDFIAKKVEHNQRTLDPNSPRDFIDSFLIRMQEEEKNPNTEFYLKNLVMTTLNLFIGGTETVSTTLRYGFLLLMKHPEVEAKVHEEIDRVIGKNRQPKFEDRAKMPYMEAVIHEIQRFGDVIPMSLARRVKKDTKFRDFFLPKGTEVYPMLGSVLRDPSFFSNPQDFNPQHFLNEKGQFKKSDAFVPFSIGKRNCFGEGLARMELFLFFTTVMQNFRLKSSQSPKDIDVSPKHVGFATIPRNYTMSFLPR
# [8] = test system: Hepatocyte; test: Induction of change in KlAA2013 protein expression in human primary hepatocytes at 10 uM incubated for 48 hrs by relative-quantitation label-free proteomics analysis relative to NVP; assay type: cell-based; method in brief: as §1
# [9] = Drug metabolism in C57BL/6J mouse primary hepatocytes assessed as Cytochrome P450-mediated formation of 12-OHD2NVP at 10 uM incubated for 24 hrs by uHPLC-MS analysis; assay type: ADME, cell-based
# Method in brief: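 Fresh hepatocytes from male C57BL/6J mice (8–13 weeks), adhered overnight, then 10 μM substrate or vehicle (0.1% DMSO) for 24 h. Medium extracted with acetonitrile (50% final), dried, reconstituted in methanol; uHPLC-Orbitrap targeted SIM plus PRM (monooxygenated metabolites) or high-resolution ions (O-glucuronides, 459.1510/462.1700 ±5 ppm); four experimental replicates.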
smiles,measurement,setting,value
[2H]C([2H])([2H])c1ccnc2c1NC(=O)c1cccnc1N2C1CC1,fold change (FC),[1],1.7
same,Drug metabolism,[2],Metabolite_Detected
same,fold change (FC),[3],-1.4
same,fold change (FC),[4],3.03
same,fold change (FC),[5],2.5
same,Drug metabolism,[6],Metabolite_Detected
same,Drug metabolism,[7],Metabolite_Detected
same,fold change (FC),[8],1.36
same,Drug metabolism,[9],Metabolite_Detected
